Experimental data: ChEMBL document CHEMBL1121702, “A structure-activity relationship study of spirolactones. Contribution of the cyclopropane ring to antimineralocorticoid activity” (J Med Chem, 1981)

Experiments:
[1] = molecular target: T1, Mineralocorticoid receptor (Rattus norvegicus) (UniProt P22199); assay: Ratio of [3H]aldosterone binding with 8*10e-8 M aldosterone to [3H]aldosterone binding with 8*10e-8 M competitor at Mineralocorticoid receptor
T1 sequence (whole entry): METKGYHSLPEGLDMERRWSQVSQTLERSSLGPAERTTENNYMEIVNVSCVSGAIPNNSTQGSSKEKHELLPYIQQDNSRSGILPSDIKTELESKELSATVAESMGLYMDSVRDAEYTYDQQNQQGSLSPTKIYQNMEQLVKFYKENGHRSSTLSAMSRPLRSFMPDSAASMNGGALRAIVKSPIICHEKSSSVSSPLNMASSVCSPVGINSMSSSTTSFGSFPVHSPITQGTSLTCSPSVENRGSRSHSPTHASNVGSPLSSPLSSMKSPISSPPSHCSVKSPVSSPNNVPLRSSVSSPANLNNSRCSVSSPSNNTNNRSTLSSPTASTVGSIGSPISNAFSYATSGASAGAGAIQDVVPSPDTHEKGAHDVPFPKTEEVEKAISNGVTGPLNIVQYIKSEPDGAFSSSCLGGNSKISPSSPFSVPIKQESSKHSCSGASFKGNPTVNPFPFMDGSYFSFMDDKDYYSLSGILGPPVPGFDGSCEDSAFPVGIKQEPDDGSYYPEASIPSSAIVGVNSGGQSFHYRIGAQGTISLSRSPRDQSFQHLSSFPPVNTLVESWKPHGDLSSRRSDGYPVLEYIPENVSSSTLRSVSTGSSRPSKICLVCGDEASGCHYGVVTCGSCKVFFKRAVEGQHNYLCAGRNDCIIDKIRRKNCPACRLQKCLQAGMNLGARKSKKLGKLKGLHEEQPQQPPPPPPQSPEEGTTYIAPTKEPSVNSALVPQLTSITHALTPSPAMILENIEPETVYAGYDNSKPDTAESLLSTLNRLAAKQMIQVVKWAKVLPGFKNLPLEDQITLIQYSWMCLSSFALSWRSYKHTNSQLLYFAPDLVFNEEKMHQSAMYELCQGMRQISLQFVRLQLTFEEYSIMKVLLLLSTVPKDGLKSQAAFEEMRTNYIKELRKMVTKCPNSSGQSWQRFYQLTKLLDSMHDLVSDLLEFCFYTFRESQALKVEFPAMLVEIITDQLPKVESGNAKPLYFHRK
Procedure, shortened: (§1)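 Competition binding against [3H]aldosterone at the mineralocorticoid steroid-receptor complex. Each spirolactone competitor was tested at 8 × 10^-8 M, with unlabeled aldosterone at the same concentration as reference. Incubation ran 40 min at 25 °C. Labeled aldosterone still receptor-bound afterwards was measured, and binding affinity was expressed relative to aldosterone.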

[2] = molecular target: T1, Mineralocorticoid receptor (Rattus norvegicus); assay: Displacement of [3H]aldosterone from mineralocorticoid receptor; procedure, shortened: as §1

| Relative binding affinity [1] | Binding [2] | SMILES |
| --- | --- | --- |
| 0.24 | 32.2% | CC(=O)S[C@@H]1CC2=CC(=O)CC[C@]2(C)[C@H]2CC[C@@]3(C)[C@@H](CC[C@@]34CCC(=O)O4)[C@H]12 |
| 0.22 | 36% | C[C@]12CCC(=O)C=C1CC[C@@H]1[C@@H]2CC[C@@]2(C)[C@H]1CC[C@@]21CCC(=O)O1 |
| 0.25 | 31.7% | CC12CCC(=O)C=C1[C@@H]1C[C@@H]1C1C2CCC2(C)C1CCC21CCC(=O)O1 (some centres undefined) |
| 0.1 | 77.6% | CC12C(=CC(=O)C3CC31)[C@H]1CC1C1C2CCC2(C)C1CCC21CCC(=O)O1 (some centres undefined) |
| 1 | 7.8% | C[C@]12CCC(=O)C=C1CC[C@@H]1[C@@H]2[C@@H](O)C[C@]2(C=O)[C@@H](C(=O)CO)CC[C@@H]12 |
| 0.15 | 53.5% | C[C@]12C=CC(=O)C=C1CCC1C2CC[C@@]2(C)C1CC[C@@]21CCC(=O)O1 (some centres undefined) |
| 0.1 | 77% | CC12C=CC(=O)C=C1[C@H]1CC1C1C2CCC2(C)C1CCC21CCC(=O)O1 (some centres undefined) |
| 0.15 | 53% | CC12C=CC(=O)C=C1[C@H]1C[C@H]1C1C2CCC2(C)C1CCC21CCC(=O)O1 (some centres undefined) |
| 0.13 | 60% | C[C@]12CCC(=O)C=C1C=C[C@@H]1[C@@H]2CC[C@@]2(C)[C@H]1CC[C@@]21CCC(=O)O1 |
| 0.1 | 76.6% | CC12C=CC(=O)C=C1C=CC1C2CCC2(C)C1CCC21CCC(=O)O1 (centres undefined) |
| 0.14 | 55% | CC12C(=CC(=O)C3CC31)[C@@H]1C[C@@H]1C1C2CCC2(C)C1CCC21CCC(=O)O1 (some centres undefined) |
| 0.12 | 66% | CC12CCC(=O)C=C1[C@H]1C[C@H]1C1C2CCC2(C)C1CCC21CCC(=O)O1 (some centres undefined) |
